According to ChEMBL document CHEMBL4513216, “Probing the Open Global Health Chemical Diversity Library for Multistage-Active Starting Points for Next-Generation Antimalarials” (ACS Infect Dis, 2020):

Assay: Toxicity liver stage against HepG2, at 10uM
Assay type: cell-based
Design: test concentration 10 uM, cell line HepG2-A16-CD81EGFP
Conditions: human, HepG2-A16-CD81EGFP cells; read-out: INHIBITION
In short: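 Uninfected HepG2-A16-CD81EGFP cells, 3 × 10^3 per well, 1536-well, plated on prespotted compound at 10 μM final, parasite-free screening media added to match infected plates; puromycin 10 μM positive, DMSO 0.5% negative; run in parallel with 48 h PbLuc assay at 37 °C, 5% CO2; viability by CellTiter-Glo luminescence, normalized to controls.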

Row | SMILES | cytotoxicity at 10 µM
1 | Cn1c2ccc(F)cc2c2ncn(CCCN(CCO)CCO)c(=O)c21 | 11.2%
2 | CN1CC[C@H](c2nnc(Cc3c[nH]c4ccccc34)o2)C1 | 4.84%
3 | Cn1nc(-c2cccs2)cc1[C@H]1CN2CC[C@H]1C[C@@H]2CN | 5.88%
4 | COCCN(Cc1cc(O)nc2ccccc12)C(=O)NC(C)C | 7.66%
5 | Cn1ccc2ccc(C(=O)N3CCN(C(=O)OC(C)(C)C)CC3)cc21 | 18.1%
6 | CCN1CCNC(=O)C12CCN(S(=O)(=O)c1ccc(OC)cc1)CC2 | 0.699%
7 | COCCN1CCC2(CCN(C(=O)c3ccc(F)cc3)CC2)C1=O | 2.85%
8 | CS(=O)(=O)N1C[C@@H]2CCN(C(=O)c3ccco3)[C@@H]2C1 | 10%
9 | COCc1cncc2c1CCN(Cc1cccnc1)C2 | 3.91%
10 | c1cc(C[C@H]2[C@H](N3CCOCC3)CCN2Cc2ccoc2)ccn1 | 10.2%
11 | CC(=O)N1CCOC2(CCCN(Cc3ccc(N(C)C)cc3)C2)C1 (stereo not drawn) | 0.603%
12 | O=C(c1ccoc1)N1CCc2c(COCc3ccncc3)cncc2C1 | 8.1%
13 | CNC(=O)C1CCN(c2nc3nc[nH]c(=O)c3s2)CC1 | -13.5%
14 | Cc1nc(NC2CCN(S(=O)(=O)c3ccccc3)CC2)[nH]c(=O)c1C | -3.45%
15 | CCOc1cc([C@@H]2N[C@H](c3nccs3)Cc3ccsc32)ccc1OC | 7.94%
16 | COC(=O)c1cccc(C2CNCCN2C(C)=O)c1 (stereo not drawn) | 3.31%
17 | CS(=O)(=O)c1cc(Cl)cnc1C1CCN(C(=O)C2CCOCC2)CC1 | 4.07%
18 | CN(C)c1ncc2c(O)nc(C3CCCNC3)cc2n1 (stereo not drawn) | 8.62%
19 | CNc1nc(C2CCCN(C(=O)C3CCCCC3)C2)nc2c1CNCC2 (stereo not drawn) | -1.85%
20 | Nc1nccnc1CC1CCCN(Cc2c[nH]c3ccccc23)C1 (stereo not drawn) | 2.81%
21 | Cc1cc(CCC(=O)N2CCCC2)nc(C2CCCN2)n1 (stereo not drawn) | 5.91%
22 | CCc1cc(C(=O)N2CCCC(c3[nH]ncc3S(C)(=O)=O)C2)no1 (stereo not drawn) | -0.335%

Row | SMILES | cytotoxicity at 10 µM
23 | CCc1nccn1-c1cccc(C2CCCN(C3CCCCC3)C2)n1 (stereo not drawn) | -5.08%
24 | Cc1c[nH]nc1C1CCCCN1C(=O)CC1(O)CCCCC1 (stereo not drawn) | -2.92%
25 | CC1CCCN(CC(=O)N2CCC(c3ncc4c(n3)CCNC4)CC2)C1 (stereo not drawn) | 7.62%
26 | CNC(=O)CCOC(=O)c1cccc(-n2ccc(C(F)(F)F)n2)c1 | -41.9%
27 | CN1CCC(N2CCOC3(CCCC3)C2)C1=O (stereo not drawn) | -6.52%
28 | O=C(N1CCOCC1)N1CCN(c2ccncc2Cl)CC1 | -4.79%
29 | CC(CNC(=O)c1ccc(Cl)cc1F)N1CCN(C)CC1 (stereo not drawn) | -8.56%
30 | CC(=O)c1cccc(NC(=O)N(CCO)C2CCc3ccccc32)c1 (stereo not drawn) | -3.01%
31 | Cc1nc(-c2ccsc2)ccc1C(=O)N1CCn2c(C)nnc2C1 | -7.83%
32 | CC(C)(C)n1ncc2c(=O)[nH]c(NC3CC=CC3)nc21 | 1.68%
33 | CC(C)c1nc(CNC2CCN(S(C)(=O)=O)CC2)cs1 | -1.53%
34 | CC(C)C(CNCc1cccc2c1OCO2)N1CCOCC1 (stereo not drawn) | -49.1%
35 | CCc1nc(C2CCCN2c2ncc(C(N)=O)cc2Cl)no1 (stereo not drawn) | -3.99%
36 | CNC(=O)C(NC(=O)c1nccn2ccnc12)c1ccc(F)c(F)c1 (stereo not drawn) | -12.6%
37 | O=C(NCC1CC1)[C@@H]1CC[C@@H]2[C@@H](CCN2CCOCc2ccccc2)O1 | -112%
38 | CN1CCN(Cc2cn3c(n2)CN(Cc2ccccn2)CC3)CC1 | -117%
39 | Cc1ccc(CN2CCC3(CCCN(S(C)(=O)=O)C3)C2)o1 (stereo not drawn) | -104%
40 | Cc1nc(COC[C@@H]2CC[C@H]3[C@H](CCN3S(C)(=O)=O)O2)cs1 | 5.22%
41 | Cc1cc(CN2CC[C@H]3C[C@H](c4nccs4)O[C@@H]3C2)no1 | 3.22%
42 | CCC1=N[C@@]2(CC[C@@H]3CN(C(=O)NCc4ccccc4)C[C@@H]32)C(=O)N1C | 1.05%
43 | CC[C@H](C)Nc1ncc(-c2ccn(C3CCN(C(C)=O)CC3)n2)cn1 | -9.22%
44 | CC[C@@H](C)[C@@H](N)C(=O)Nc1cccc(-c2cnc(NCCO)nc2)c1 | -3.08%

Row | SMILES | cytotoxicity at 10 µM
45 | CCOc1ccc(-c2ccnc(C)n2)cc1C(=O)O | 5.59%
46 | COCc1nc(CNC2CCCC(C)(C)C2)no1 (stereo not drawn) | 2.55%
47 | CC(CCN1CCC(n2cc(CCO)nn2)CC1)c1ccccc1 (stereo not drawn) | 3.23%
48 | COc1ccccc1-c1ncc(CN2CCC3(CCNCC3)CC2)cn1 | -1.49%
49 | Cn1c(Cn2ccnc2)nnc1C1CCCN(c2ncccn2)C1 (stereo not drawn) | -6.33%
50 | Cn1c(CCNC(=O)C2CCCN(C3CCOCC3)C2)n[nH]c1=O (stereo not drawn) | 2.12%
51 | COCCC1CN(c2nc(-c3ccccc3)nc3c2CCNC3)CCO1 (stereo not drawn) | -2.98%
52 | Cc1ncsc1CCN(C)C(=O)c1c(O)cccc1O | 0.417%
53 | CN(CCNC(=O)c1cnc(-c2ccncc2)nc1)S(C)(=O)=O | 5.23%
54 | Cc1nccc(NCc2cc3n(n2)CCCN(S(C)(=O)=O)C3)n1 | 2.35%
55 | CSc1cccc(CN(C)C(=O)Cn2ncc(N3CCCC3)cc2=O)c1 | -2.01%
56 | C/C=C(\C)CN1C[C@H](NC(=O)c2cc[nH]c2C)[C@@H](C2CC2)C1 | 4.96%
57 | NCC1Cc2cc(Cl)cc(-c3cncc(C(=O)N4CCCCC4)n3)c2O1 (stereo not drawn) | -53%
58 | COc1ccc(-n2c(SC)nc(O)c(Cc3ccccc3)c2=O)cc1 | -7.52%
59 | Cc1cc(F)cc(CN2CCCn3nc(CNS(C)(=O)=O)cc3C2)c1 | -3.85%
60 | O=C(N1CCC(OCc2ccccn2)CC1)C1(c2ccc(F)cc2)CC1 | 0.178%
61 | O=C(O)[C@@H]1CN(C2CCOCC2)C[C@H]1C1CC1 | -160%
62 | COCC1CCN(S(=O)(=O)N2C[C@@H](C)[C@@](C)(O)C2)CC1 | 3.45%
63 | CC[C@H](C)Cn1nc(C2CCNCC2)n(Cc2ccccc2)c1=O | -5.82%
64 | CCCN(Cc1cccc(OCCO)c1)Cc1ccccc1OC | 5.15%
65 | CCN(CCO)C(=O)c1cc(Cn2c(C)nc3ccccc32)[nH]n1 | 8.51%
66 | CNC(=O)[C@@H]1C[C@@H](n2cc(-c3ccc(CN4CC=CC4)cc3)nn2)CN1 | 3.76%

Row | SMILES | cytotoxicity at 10 µM
67 | Cc1cccc(C(=O)N2CCCCC2c2ccc(CN(C)C)cc2)n1 (stereo not drawn) | -19.5%
68 | Cc1c(Br)cc2c(c1C)OCC(N(C)C)C2=O (stereo not drawn) | -13.1%
69 | Cc1cn(Cc2ccccc2)nc1N | -4.66%
70 | COc1cc(CNC(C)Cn2cccn2)cc(OC)c1 (stereo not drawn) | 0.681%
71 | COc1ccc(CNCC2CNc3ccnn3C2)cn1 (stereo not drawn) | -3.84%
72 | CCn1cnnc1C1CCN(C(=O)c2ccc(Cl)cc2OC)CC1 | -1.94%
73 | CCC(O)CN1CCN(C(=O)CCc2c(C)noc2Cl)CC1 (stereo not drawn) | -8.89%
74 | Cc1noc(NC(=O)c2ccc(F)cc2)n1 | -0.481%
75 | Cc1noc(C)c1CN(C)C(=O)c1ccc(O)nc1 | -9.71%
76 | CC(NC(=O)NCc1ccccc1F)(C(=O)O)c1ccco1 (stereo not drawn) | -5.64%
77 | Cc1cccc(OCCN2CCC(c3ccnn3CCO)CC2)c1 | -4.87%
78 | O=C(c1cc[nH]n1)N1CCCC(c2cc(C(F)(F)F)[nH]n2)C1 (stereo not drawn) | -6.97%
79 | Cc1cc(F)ccc1NS(=O)(=O)c1cc2c(c(C(=O)O)c1)OCCO2 | -6.56%
80 | Cn1ccnc1CN1CCCN(C(=O)c2ccc3[nH]nnc3c2)CC1 | -8.53%
81 | CCCN1CCC(CNC(=O)C2(c3cc(C)cc(C)c3)CCC2)C1 (stereo not drawn) | -0.185%
82 | O=C(C1CCN(Cc2nc(-c3ccco3)no2)CC1)N1CCCC1 | -3.4%
83 | Cc1noc(C2CCN(C(=O)Nc3ccc(N(C)C)nc3)CC2)n1 | -3.45%
84 | CCn1c(CN2CCN(CCO)CC2)nc2c(F)cccc21 | -8.83%
85 | O=C(c1ccnc(-n2ccnc2)c1)N1CCCC(n2ccnc2)C1 (stereo not drawn) | 0.956%
86 | COCCCN(CCOC)Cc1nc2c(cnn2C)c(=O)[nH]1 | -5.72%
87 | Cc1nn(C)c(Cl)c1C1CCCN1C(=O)c1ccc[nH]1 (stereo not drawn) | -8.57%
88 | Cn1cnnc1C1CCCN(C(=O)CCc2ccc3c(c2)OCO3)C1 (stereo not drawn) | 0.415%

Row | SMILES | cytotoxicity at 10 µM
89 | COc1ccc(-c2nc(CN3CCCC3Cn3cccn3)no2)cc1 (stereo not drawn) | -1.89%
90 | Cc1nccn1C1CCCN(C(=O)c2ccc(N3CCCC3)nn2)C1 (stereo not drawn) | -11.2%
91 | Cc1ncc2c(n1)CN(CC(=O)Nc1ccncc1)CC2 | -8.7%
92 | Cn1ncc2c(=O)[nH]c(CN3CCCC3CC3CCCCC3)nc21 (stereo not drawn) | -2.41%
93 | CCOCC(O)CN1CCN(C(=O)CC(C)C)CC1 (stereo not drawn) | -6.98%
94 | Cc1cnn(CCC(=O)N2CCCC(c3cc(C(N)=O)[nH]n3)C2)c1 (stereo not drawn) | -7.32%
95 | CC(=O)N1CCC(N2CCC(c3nc(C)cc(C)n3)C2)CC1 (stereo not drawn) | -7.87%
96 | COc1ccccc1CN1CC[C@]2(C[C@@H](OCC(=O)N(C)C)CO2)C1 | -112%
97 | c1ncc(-c2ccc(C3CNCCO3)nc2)cn1 (stereo not drawn) | -5.33%
98 | Cc1ncsc1CN1C[C@H](C(=O)NCC2CC2)[C@@H]2CCO[C@@H]2C1 | -3.17%
99 | CN1CCN([C@@H]2CCN(C3CCOC3)[C@H]2Cc2cnn(C)c2)CC1 (stereo partly drawn) | 6.28%
100 | O=C(Nc1cnccn1)[C@@H]1COC[C@H]2CN(C3CCC3)C[C@H]21 | 14.7%
101 | O=S(=O)(NC[C@]12COC[C@H]1CN(CCc1ccccc1)C2)C1CC1 | 12.7%
102 | CO[C@H]1CCN(c2nnc(C)s2)C[C@@H]1Cc1cccc(C)c1 | 16.6%
103 | O=C1COC2(CCN(Cc3ccsc3)CC2)CN1 | -3.46%
104 | CN(C)C[C@H]1OC[C@@H]2CN(C(=O)NCc3cccc(F)c3)CC[C@@H]21 | -2.12%
105 | CN1CCN(c2ncnc3c2CCN(c2ncc(F)cn2)CC3)CC1 | 7.61%
106 | O=C(NCCc1cccs1)[C@]12COC[C@H]1CN(Cc1ccccn1)C2 | -105%
107 | CN(C)C(=O)CN1C[C@H]2CC[C@@H](C1)N(C(=O)Cc1ccccc1Cl)C2 | -11.2%
108 | N#Cc1ccccc1CN1C[C@H]2CC[C@@H](C1)N(CC1CC1)C2=O | -11.4%
